Laboratory results: ChEMBL document CHEMBL1139213, “Antimicrobial arylcoumarins from Asphodelus microcarpus” (2007)
≈ marks a conversion by molar mass, not a printed value.

Columns and labels:
Format in all cases: functional
Botrytis cinerea = experiment: Antifungal activity against Botrytis cinerea IAM1069
Candida albicans = experiment: Antifungal activity against Candida albicans IAM1099
Escherichia coli = experiment: Antibacterial activity against Escherichia coli IAM1257
Summary of the method: (§1)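 Broth microdilution MIC. Bacteria grown 16 h on BHI agar, suspended in MH broth at about (3-6) × 10^6 cfu/mL. Test materials applied at 20–100 mg/mL (as stated, before dilution), serially 2-fold diluted, then mixed with the bacterial suspension. Incubated 24 h at 37°C before MIC read-out. Positive controls: ampicillin for S. aureus and E. coli, penicillin G for P. aeruginosa.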

Pseudomonas aeruginosa = experiment: Antibacterial activity against Pseudomonas aeruginosa IAM1058; summary of the method: as §1
Staphylococcus aureus = experiment: Antibacterial activity against Staphylococcus aureus IAM1011; summary of the method: as §1

| Molecule | MIC (Botrytis cinerea) [µg/mL] | MIC (Candida albicans) [µg/mL] | MIC (Escherichia coli) [µg/mL] | MIC (Pseudomonas aeruginosa) [µg/mL] | MIC (Staphylococcus aureus) [µg/mL] | Activity (Botrytis cinerea) [µg/mL] |
| --- | --- | --- | --- | --- | --- | --- |
| O=c1oc2cc(O)ccc2c(O)c1-c1ccc(O[C@@H]2O[C@H](CO)[C@@H](O)[C@H](O)[C@H]2O)cc1O | 1020 (≈ 2280 µM) | 512 (≈ 1140 µM) | 128 (≈ 285 µM) | 256 (≈ 571 µM) | 128 (≈ 285 µM) | – |
| CC1(C)S[C@@H]2[C@H](NC(=O)[C@H](N)c3ccccc3)C(=O)N2[C@H]1C(=O)O [AMPICILLIN] | – | – | 1 (≈ 2.86 µM) | – | < 0.5 | – |
| O=c1oc2cc(O)ccc2c(O)c1-c1ccc(O)cc1O [ASPHODELIN A] | 128 (≈ 447 µM) | 64 (≈ 224 µM) | 4 (≈ 14 µM) | 8 (≈ 27.9 µM) | 16 (≈ 55.9 µM) | – |
| CC1(C)S[C@@H]2[C@H](NC(=O)Cc3ccccc3)C(=O)N2[C@H]1C(=O)O [PENICILLIN G] | – | – | – | 1 (≈ 2.99 µM) | – | – |
| NYSTATIN | – | < 0.5 | – | – | – | < 0.5 |
